Measured values pooled from the literature.
Protocols differ between the studies behind these lines.
Target: Serine/threonine-protein kinase ICK (CILK1, Homo sapiens, UniProt Q9UPZ9)
Residues used in one study (Q9UPZ9 1-632): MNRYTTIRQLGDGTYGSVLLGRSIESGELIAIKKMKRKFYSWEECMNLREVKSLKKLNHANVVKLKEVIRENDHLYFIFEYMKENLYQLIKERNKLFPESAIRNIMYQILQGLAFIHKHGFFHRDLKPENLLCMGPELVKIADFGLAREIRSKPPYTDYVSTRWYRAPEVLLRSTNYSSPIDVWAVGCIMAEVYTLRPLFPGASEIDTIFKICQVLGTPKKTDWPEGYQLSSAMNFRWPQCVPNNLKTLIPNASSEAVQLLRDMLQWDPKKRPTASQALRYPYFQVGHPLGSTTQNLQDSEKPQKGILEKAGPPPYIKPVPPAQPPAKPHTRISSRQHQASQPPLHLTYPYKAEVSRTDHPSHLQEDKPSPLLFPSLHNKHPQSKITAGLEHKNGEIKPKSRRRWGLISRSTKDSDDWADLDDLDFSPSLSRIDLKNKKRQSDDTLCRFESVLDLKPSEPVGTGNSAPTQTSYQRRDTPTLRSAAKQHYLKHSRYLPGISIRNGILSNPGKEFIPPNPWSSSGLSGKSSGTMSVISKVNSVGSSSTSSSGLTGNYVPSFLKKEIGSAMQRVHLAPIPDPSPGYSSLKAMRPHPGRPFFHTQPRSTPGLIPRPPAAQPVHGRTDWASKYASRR

| Structure (SMILES) | test | setting | measurement | result |
| --- | --- | --- | --- | --- |
| Cc1ccc(C(=O)NCc2ccsc2)cc1C#Cc1cn(C(C)C)c2ncnc(N)c12 | enzyme activity, inhibitor | 1 µM | activity vs control | 103% |
| Cc1sc(C(=O)NC2COC2)cc1-n1cc(NC(=O)Nc2c(F)cccc2Cl)cn1 | enzyme activity, inhibitor | 10 µM | remaining activity | 100% |
| O=C1NC(c2ccccn2)Sc2ccccc21 (stereo not drawn) | cell-free assay, competition with immobilised ligand | 1 µM | remaining binding | 86% |
| Cc1ccc(C(=O)Nc2ccc(CN3CCN(C)CC3)c(C(F)(F)F)c2)cc1C#Cc1cnc2cccnn12 | enzyme activity | 23.5 nM | remaining activity | 96% |
| CN1CC(Oc2cnc(C#N)cc2-c2ccn3nc(NC(=O)C4CC4)cc3c2)C1 | enzyme activity, inhibitor | 1 µM | inhibition | -20% |
| CO[C@@H](C)c1c(Nc2ccc([C@H](N(C)C(=O)C3CCS(=O)(=O)CC3)C(F)(F)F)cc2)cnc2cc(Cl)nn12 | cell-free assay, competition with immobilised ligand | 1 µM | remaining binding | 70% |
| CC(C)(O)[C@H]1CC[C@H](Nc2ccc3ncc(-c4cccc(C(F)(F)F)c4)n3n2)CC1 | enzyme activity, inhibitor | 1 µM | remaining activity | 86% |
| Nc1ncnc2occ(-c3ccc(NC(=O)Nc4cc(C(F)(F)F)ccc4F)cc3)c12 | cell-free assay | 20 µM | remaining signal | 12% |
| O=C(Nc1cnn(-c2csc(C(=O)NC3COC3)c2)c1)Nc1c(F)cccc1Cl | enzyme activity, inhibitor | 5 µM | remaining activity | 96.6% |
